Screening data as filed in PubChem BioAssay.
KDM4C inh: blocks human GASC-1 (KDM4C) demethylase activity. Q9H3R0. GST-KDM4C 2-372, H3K9me3 peptide, LANCE TR-FRET. inhibition, % at 12.5 µM. hit rate 0.15% among 96,000. AID 720574;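 active = mean replicate inhibition above about 25%, with at least 55% of replicates also reaching it, limit read from the data, passing the limit was not always enough; inconclusive = only one of those two conditions met; inactive = neither condition met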
Target sequence (Q9H3R0 2-372 limits assumed): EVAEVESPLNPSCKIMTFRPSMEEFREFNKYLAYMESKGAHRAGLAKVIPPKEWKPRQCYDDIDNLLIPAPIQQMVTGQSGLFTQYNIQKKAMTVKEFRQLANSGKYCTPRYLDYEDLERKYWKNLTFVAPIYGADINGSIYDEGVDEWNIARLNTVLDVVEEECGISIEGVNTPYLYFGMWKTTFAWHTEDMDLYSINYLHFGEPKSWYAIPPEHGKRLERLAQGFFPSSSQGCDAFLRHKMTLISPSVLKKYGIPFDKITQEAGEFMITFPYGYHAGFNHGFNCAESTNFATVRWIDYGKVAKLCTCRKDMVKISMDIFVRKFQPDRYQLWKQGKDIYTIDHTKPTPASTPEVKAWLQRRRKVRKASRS
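Material: GST-tagged GASC-1 (JMJD2C) catalytic fragment, aa 2-372. Input: enzyme final amount 10 nM. Medium: HEPES buffer, pH 7.5, plus ascorbate. Reagent: H3K9me3 peptide substrate, Fe(II), 2-oxoglutarate. Doses: single dose. Times: reaction 30 min RT, detection step 1 h RT. Measured by: LANCE TR-FRET. Evaluation: Fall in 671/618 emission ratio as inhibition.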
IDH1 R132H inh: inhibitors of human IDH1 R132H | IDH1 R132H reductase, diaphorase/resazurin fluorescence, 60 min | inhibition, % at 10 µM | hit rate 0.18% among 70,000; in the data active = inhibition above about 34%; inconclusive = no clear call, values can overlap the other calls; inactive = below about 11%
Pf Dd2 inh: P. falciparum Dd2 growth inhibition; hit rate 2.3% among 94,000; SYBR Green, 72 h; hits give low values; activity change, % at 10 µM; in the data active = activity change below about -80%; inconclusive = no clear call, values can overlap the other calls
T cruzi growth-1: inhibitors of T. cruzi proliferation; T. cruzi beta-gal in NIH3T3, GalScreen luminescence, 90 h; inhibition, % at 8.34 µM; hit rate 5.9% among 77,000; AID 624255;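 active = mean inhibition above about 93%, with at least 55% of replicates each passing it, limit read from the data, passing the limit was not always enough; inconclusive = only one of those two conditions holds; inactive = neither condition holds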
T cruzi growth-2: Trypanosoma cruzi proliferation inhibition; AID 651739; hit rate 72% among 5,600; inhibition, % at 8.35 µM; shares compounds with T cruzi growth-1; T. cruzi beta-gal in NIH3T3, GalScreen luminescence, 90 h;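 active = mean replicate inhibition above about 95% and at least 55% of replicates individually reaching it, limit read from the data; inconclusive = only one of the two criteria is met; inactive = neither criterion is met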
T cruzi growth-3: inhibitors of T. cruzi proliferation; inhibition, % at 2.09 µM; shares compounds with T cruzi growth-1; AID 651740; hit rate 21% among 5,600; T. cruzi beta-gal in NIH3T3, GalScreen luminescence, 90 h;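 active = mean inhibition above about 95%, with at least 55% of replicates also reaching it, limit read from the data; inconclusive = meets just one of the two conditions; inactive = meets neither condition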
NIH3T3 tox: cytotoxicity in mouse NIH/3T3 fibroblasts; shares compounds with T cruzi growth-1; NIH/3T3 viability, CellTiter-Glo ATP luminescence, 90 h; cytotoxicity (signal decrease), % at 8.35 µM; hit rate 14% among 5,600;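 active = mean signal decrease across replicates above about 35% based on untreated-well scatter, with enough replicates individually passing, limit read from the data; inconclusive = no rule stated though some were filed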
3T3 cytotox 2: cytotoxicity in mouse NIH/3T3 fibroblasts; shares compounds with T cruzi growth-1; NIH/3T3 viability, CellTiter-Glo ATP luminescence, 90 h; inhibition, % at 24.9 µM; hit rate 56% among 5,600; AID 651744;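 active = mean loss of cell viability signal at or above a set limit, and enough replicates individually reaching it; inconclusive = meets only the mean limit or only the replicate share; inactive = meets neither condition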
Hits are given with their value; n = inactive; u = inconclusive; x = no result given. Hits are enriched below; roughly 5.8% of the tested compounds scored in any of these assays.

SMILES | KDM4C inh | IDH1 R132H inh | Pf Dd2 inh | T cruzi growth-1 | T cruzi growth-2 | T cruzi growth-3 | NIH3T3 tox | 3T3 cytotox 2
O=C(Cn1cnc2ccccc2c1=O)Nc1ccccc1[N+](=O)[O-] | x | n | x | x | x | x | x | x
C[C@@H]1CN([C@@H](C)CO)C(=O)c2cc(NC(=O)C3CCCCC3)ccc2O[C@@H](C)CCCCO[C@@H]1CN(C)Cc1ccc(C(F)(F)F)cc1 | n | n | n | u | 104 | 105 | n | n
C[C@@H]1CN([C@H](C)CO)C(=O)c2cc(C#Cc3ccccc3)cnc2O[C@@H]1CN(C)C(=O)c1ccccc1F | n | x | n | n | x | x | x | x
O=C(Nc1cccc(F)c1)N1CCCCN2[C@H](CO)[C@H](c3ccc(-c4ccncc4)cc3)[C@H]2C1 | n | x | n | 105.5 | 112.4 | n | n | 53.1
Cn1cnc(S(=O)(=O)N2CC[C@@H]3[C@@H](CO)Nc4ccc(-c5ccccc5)cc4[C@@H]32)c1 | n | x | n | 104.4 | 96.3 | n | n | n
CNC[C@@H]1Oc2cc(C#Cc3ccc(OC)cc3)ccc2S(=O)(=O)N([C@H](C)CO)C[C@H]1C | n | n | n | 103.1 | 106.9 | n | n | 104.7
CCn1c(NCc2ccccc2O)nc2ccccc21 | x | n | x | x | x | x | x | x
O=S(=O)(c1ccc(Br)cc1)c1nc(-c2ccc(F)cc2)oc1NCc1cccnc1 | x | n | x | x | x | x | x | x
O=C1c2c(O)cc(O)cc2O[C@@H](c2ccc(O)cc2)[C@@H]1O | x | n | x | x | x | x | x | x
C[C@@H]1CN([C@@H](C)CO)C(=O)c2cccc(NC(=O)Nc3ccc4c(c3)OCO4)c2O[C@@H]1CN(C)Cc1ccc(Oc2ccccc2)cc1 | n | x | n | n | x | x | x | x
O=C(C[C@H]1CC[C@@H]2[C@H](COC[C@@H](O)CN2Cc2ccc(Oc3ccccc3)cc2)O1)N1CCN(c2ccccc2)CC1 | n | x | n | 130 | n | n | n | 91
C[C@H]1CN([C@@H](C)CO)S(=O)(=O)c2ccc(C#Cc3ccccn3)cc2O[C@@H]1CN(C)Cc1cccc(F)c1 | n | x | n | 126.5 | 97.9 | n | n | 69.9
C[C@@H]1CN([C@@H](C)CO)C(=O)c2cccc(NC(=O)Nc3ccc(C(F)(F)F)cc3)c2O[C@@H]1CN(C)Cc1ccc(-c2ccccc2)cc1 | n | x | n | u | n | 114 | 92 | 104
C[C@H]1CCCCO[C@H](CN(C)S(=O)(=O)c2ccc(F)cc2)[C@@H](C)CN([C@@H](C)CO)C(=O)c2cc(NS(=O)(=O)c3ccc(Cl)cc3)ccc2O1 | n | n | n | 99 | 98 | n | n | n
CN(C)C(=O)c1ccc(-c2ccc3c(c2)[C@@H]2[C@@H](CCN2C(=O)C2CCOCC2)[C@@H](CO)N3C)cc1 | n | x | n | 102 | 107 | n | n | n
O=C(Nc1ccccc1)N1CCCCN2[C@H](CO)[C@H](c3ccc(-c4ccccc4)cc3)[C@H]2C1 | n | x | n | 103 | 101 | n | 56 | 104
C[C@H]1CN([C@@H](C)CO)C(=O)Cc2cc(NC(=O)Cc3ccccc3)ccc2O[C@@H]1CN(C)Cc1ccc2c(c1)OCO2 | n | n | n | 102.5 | 108.1 | n | n | n
COc1cccc2cc(C(=O)C3C(=O)C(=O)N(CCc4ccccc4)C3c3cccnc3)oc12 (stereo unspecified) | x | n | x | x | x | x | x | x
COc1cccc(-c2ccc3c(c2)[C@H]2[C@H](CCN2C(=O)c2cnccn2)[C@H](CO)N3)c1 | n | x | n | n | x | x | x | x
Cn1cnc(S(=O)(=O)N2CCCCN3[C@@H](CO)[C@@H](c4ccc(-c5ccccc5)cc4)[C@@H]3C2)c1 | n | x | n | 114 | n | n | n | 40
C[C@@H]1CN([C@H](C)CO)C(=O)c2cc(/C=C/c3ccccc3)cnc2O[C@H]1CN(C)Cc1ccccc1 | n | n | n | 114 | 113 | 98 | n | 105
CCC(=O)N1[C@H](CN(CC)C(=O)c2cccc(F)c2)[C@H](c2ccccc2)[C@@H]1CO | n | x | n | n | x | x | x | x
CCn1c(SCC(=O)Nc2ccc(Cl)cc2Cl)nnc1-c1ccccc1F | x | n | x | x | x | x | x | x
C[C@H]1CN([C@@H](C)CO)C(=O)c2cc(NC(=O)Nc3cccc4ccccc34)ccc2O[C@@H]1CN(C)Cc1ccc(Oc2ccccc2)cc1 | n | n | n | 125 | 98 | 102 | 41 | 44
Cc1ccc(N(C(C)C(=O)Nc2ccccc2Br)S(C)(=O)=O)cc1C (stereo unspecified) | x | n | x | x | x | x | x | x
SMILES | KDM4C inh | IDH1 R132H inh | Pf Dd2 inh | T cruzi growth-1 | T cruzi growth-2 | T cruzi growth-3 | NIH3T3 tox | 3T3 cytotox 2
CC1=CC(C)(C)N2C(=O)C(=O)c3cc(OC(=O)CN4C(=O)c5ccccc5C4=O)cc1c32 | x | n | x | x | x | x | x | x
C[C@@H]1CCCCO[C@@H](CN(C)C(=O)Nc2ccccc2)[C@@H](C)CN([C@@H](C)CO)C(=O)c2cc(NS(=O)(=O)c3ccc(Cl)cc3)ccc2O1 | n | x | n | 118 | 104 | n | n | n
C[C@@H]1CN([C@H](C)CO)C(=O)c2cc(NS(=O)(=O)c3ccc(Cl)cc3)ccc2O[C@@H](C)CCCCO[C@H]1CN(C)C(=O)C1CCCCC1 | n | x | n | u | 96 | n | n | 100
CCCNC(=O)N(C)C[C@H]1Oc2cc(C#Cc3cccc(F)c3)ccc2S(=O)(=O)N([C@@H](C)CO)C[C@H]1C | u | n | n | 114.5 | 102.2 | 105.5 | n | 50.8
CCC(=O)N1CCCCN2[C@H](C1)[C@H](c1ccc(C#Cc3ccccc3F)cc1)[C@@H]2CO | n | x | n | u | n | n | 40 | 95
C[C@@H]1CN([C@H](C)CO)C(=O)c2cc(NC(=O)Nc3cccc4ccccc34)ccc2O[C@@H]1CN(C)Cc1ccc(Oc2ccccc2)cc1 | n | n | n | 117 | 101 | n | 41 | u
Cc1cc(Nc2ccccc2NC(=O)c2ccc([N+](=O)[O-])cc2)n(-c2ccccc2)n1 | x | n | x | x | x | x | x | x
CNC(=O)CN(c1ccc(C)cc1)S(=O)(=O)c1ccccc1 | x | n | x | x | x | x | x | x
C[C@H](CO)N1C[C@H](C)[C@@H](CN(C)C(=O)Nc2ccc(C(F)(F)F)cc2)Oc2cc(-c3ccncc3)ccc2S1(=O)=O | n | n | n | 102.6 | 110.0 | n | n | 48.1
C[C@@H]1CN([C@H](C)CO)S(=O)(=O)c2ccc(C#CCN(C)C)cc2O[C@H]1CN(C)C(=O)c1ccccc1F | n | n | n | n | x | x | x | x
CN1c2ccc(-c3ccc(F)cc3)cc2[C@@H]2[C@@H](CCN2C(=O)C2CCOCC2)[C@H]1CO | n | x | n | 105 | 105 | n | n | n
OC[C@@H]1[C@H](c2ccc(-c3ccccc3F)cc2)[C@@H]2CN(Cc3cncnc3)CCCCN12 | n | x | n | 110 | n | n | n | 50
